Experimental data from different studies.
Each line is one published result; the experiments were not run side by side.
Target: Tyrosine-protein kinase BTK (BTK, Homo sapiens, UniProt Q06187)
Read-out: enzyme activity
Mode: inhibitor

CCN(CC)CCNC(=O)c1c(C)[nH]c(/C=C2\C(=O)Nc3ccc(F)cc32)c1C
inhibition (10 µM): 85%

CNC(=O)c1cc2c(Oc3ccc(NC(=O)C4(C(=O)Nc5ccc(F)cc5)CC4)cc3)ccnc2cc1OC
inhibition (radiometric; 1 µM): 94%

CNC(=O)c1cc(Oc2ccc(NC(=O)Nc3ccc(Cl)c(C(F)(F)F)c3)cc2)ccn1
inhibition (0.3 µM): 1%

CS(=O)(=O)Nc1cccc(-c2csc(NC(=O)CSc3nc4nccnc4c(=O)n3CCc3ccccc3)n2)c1
inhibition (10 µM): 3%

CNCc1ccc(-c2cc(-c3nc(-c4ccc(S(=O)(=O)C(C)C)cc4)cnc3N)on2)cc1
inhibition (0.4 µM): 4%

C=CC(=O)Nc1cc(Nc2nccc(Nc3cc(Cl)c(F)cc3C(C)(C)O)n2)c(OC)cc1N1CC[C@@H](N(C)C)C1
inhibition (1 µM): 96%

COc1cc2nccc(Oc3ccc(NC(=O)c4c5n(n(-c6ccc(F)cc6)c4=O)CCCC5)cc3)c2cc1OC
inhibition (0.1 µM): -7%

Cc1ccc(Nc2nccc(N(C)c3ccc4c(C)n(C)nc4c3)n2)cc1S(N)(=O)=O
inhibition (10 µM): 72%

COc1cc2ncnc(Nc3ccc(Oc4ccccc4)cc3C)c2cc1OC
inhibition (1 µM): 71%

CN(C)C1CCN(CC#Cc2nn(C3CCCC3)c3nc(NCc4ccccc4)ncc23)C1 (stereo not drawn)
inhibition (FRET; 0.1 µM): 8%

CC/C(=N\NC(=O)NCc1cccc(O)c1)c1ccc(O)c(C)c1O
inhibition (0.1 µM): -0.2%

CC#CC(=O)N1CCC[C@H]1c1nc(-c2ccc(C(=O)Nc3ccccn3)cc2)c2c(N)nccn12
inhibition (radiometric; 0.1 µM): 83%
